Source: article PMC12401554 (Archives of toxicology, 2023)

Tests used:
[1] = ref IARC Monographs, Volumes 1–133; IARC 1978; cited from earlier work
[2] = tested on: CYP2A6-expressing TK6 cells; conditions: ref Li et al. 2022; cited from earlier work
[3] = tested on: animal species, including frog, rodent, rabbit, and monkey; conditions: ref Bogovski and Bogovski 1981; cited from earlier work
[4] = tested on: 3D HepaRG spheroids; assay: HT flow-cytometry-based MN assay in 3D HepaRG spheroids; assay type: cell-based, human; conditions: for Fold increase of MN formation over the vehicle control: at the maximum concentration shown in the table
[5] = tested on: 3D HepaRG spheroids; assay: CometChip assay; assay type: cell-based, human; conditions: for Outcome, CometChip assay / Fold increase of DNA damage over the vehicle control: 24-h exposure; for Fold increase of DNA damage over the vehicle control: at the maximum concentration shown in the table; for BMC50 estimate for DNA strand breakage, rank among the eight nitrosamines: PROAST exponential model
[6] = tested on: rat; conditions: ref Lhasa Carcinogenicity Database; cited from earlier work
[7] = tested on: 2D HepaRG cells; assay: CometChip assay; assay type: cell-based, human; conditions: 24-h exposure; for Fold increase of DNA damage over the vehicle control: at the maximum concentration shown in the table
[8] = ref European Chemicals Agency (ECHA) Classification and Labelling Inventory; cited from earlier work
[9] = tested on: rat; conditions: ref Ambient water quality criteria for nitrosamines, US Environmental Protection Agency; cited from earlier work
[10] = tested on: 2D HepaRG cells; assay: HT flow-cytometry-based MN assay in 2D HepaRG cells; assay type: cell-based, human; conditions: for Fold increase of MN formation over the vehicle control: at the maximum concentration shown in the table
[11] = tested on: wild-type TK6 cells or TK6 cells transduced with human CYP1A1, 2A6, 2E1, or 3A4 genes; conditions: ref Li et al. 2022; cited from earlier work
[12] = tested on: Namalva cells; conditions: human Burkitt lymphoblastoid cell line, ref Janzowski et al. 1989; cited from earlier work
[13] = tested on: 3D HepaRG spheroids; assay: MultiFlow DNA damage assay; assay type: cell-based, human; conditions: 3D HepaRG cultures, PROAST exponential model
Outline: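 Spheroids were exposed for 24 h in differentiation medium containing 100 ng/ml hEGF, then kept 5 days in the same medium without test compound. They were dissociated with Accutase and stained 1 h at room temperature for γH2A.X, phospho-H3 and P53, then analysed by flow cytometry. Responses are median-fluorescence fold-changes versus vehicle. BMC50 (50% increase over vehicle; 90% CI) came from exponential-model benchmark analysis with compound as covariate.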

[14] = tested on: 3D HepaRG spheroids; assay: ATP assay; assay type: cell-based, human; conditions: 24-h exposure, at concentrations up to 10 mM
Outline: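 Differentiated HepaRG cells (passages 16–19) were seeded at 5 × 10^3 cells per spheroid in ultra-low-attachment plates. On Day 10, 7–8 spheroids were pooled per well and exposed for 24 h at 37 °C in 5% CO2, with final DMSO ≤1%. ATP was measured with the CellTiter-Glo 3D kit as % of vehicle control, from at least three independent experiments.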

[15] = tested on: 2D HepaRG cells; assay: ATP assay; assay type: cell-based, human; conditions: 24-h exposure, at concentrations up to 10 mM
Outline: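 Differentiated HepaRG cells (passages 16–19) replated at 5 × 10^4 cells/well as 2D monolayers and treated 3 days after seeding. Exposure was 24 h at 37 °C in 5% CO2 in differentiation medium, with final DMSO ≤1%. Viability was read by CellTiter-Glo luminescence as %ATP relative to vehicle control, from at least three independent experiments.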

[16] = tested on: Sprague–Dawley rats; conditions: treated 5 days each week with 1.8 or 12 mg NDIPA for 50 or 40 weeks; ref Lijinsky and Taylor 1979; cited from earlier work

Structure (SMILES)	IARC group [1]	Micronucleus (MN) formation [2]	Phosphorylation of histone H2A.X (γH2A.X) [2]	Outcome, MN assay [4]	Fold increase of MN formation over the vehicle control [4]	Outcome, CometChip assay [5]	Fold increase of DNA damage over the vehicle control [5]	Gold TD50 in rat [6]	Outcome, CometChip assay [7]	Fold increase of DNA damage over the vehicle control [7]	ECHA classification [8]	Oral rat LD50 [9]	Outcome, MN assay [10]	Fold increase of MN formation over the vehicle control [10]	MN response (in words) [4]	MN response (in words) [10]	other results
CCN(CC)N=O [NDEA, N-nitrosodiethylamine]	2A	induced	increased	+ + (2 ≤ ratio < 5)	2.2 fold	+ + (2 ≤ ratio < 5)	2.6 fold	0.0265 mg/kg/day	+ + (2 ≤ ratio < 5)	2.3 fold	Carc.1A/1B; Muta.2	280 mg/kg	+ (1.5 ≤ ratio < 2)	1.7 fold	–	–	Number of different animal species in which tumors were induced [3]: 26
CCCCN(CCCC)N=O [NDBA, N-nitrosodibutylamine]	2B	–	increased	+ + (2 ≤ ratio < 5)	2.3 fold	+ + (2 ≤ ratio < 5)	2.8 fold	0.691 mg/kg/day	+ + (2 ≤ ratio < 5)	2.4 fold	Carc.2	1200 mg/kg	+ (1.5 ≤ ratio < 2)	1.5 fold	–	–	MN frequency [11]: didn’t increase; Lowest concentration increasing MN formation [12]: 10 µM; Lowest concentration increasing sister chromatid exchanges [12]: 1 µM; BMC50 value for γH2A.X responses, rank among the eight nitrosamines [13]: lowest
CN(N=O)c1ccccc1 [NMPA, N-nitrosomethylphenylamine]	–	induced	increased	+ + (2 ≤ ratio < 5)	–	+ + (2 ≤ ratio < 5)	–	–	− (The ratio ≤ 1.5-fold (p ≥ 0.05 vs. vehicle control, green color))	–	Carc.2	280 mg/kg	− (The ratio ≤ 1.5-fold (p ≥ 0.05 vs. vehicle control, green color))	–	–	–	–
CC(C)N(N=O)C(C)C [NDIPA, N-nitrosodiisopropylamine]	–	–	increased	− (The ratio ≤ 1.5-fold (p ≥ 0.05 vs. vehicle control, green color))	1.2 fold	+ (1.5 ≤ ratio < 2)	1.8 fold	–	− (The ratio ≤ 1.5-fold (p ≥ 0.05 vs. vehicle control, green color))	1.1 fold	Carc.1B; Muta.1B	850 mg/kg	− (The ratio ≤ 1.5-fold (p ≥ 0.05 vs. vehicle control, green color))	1.1 fold	negative	negative	Cytotoxicity (ATP assay) [14]: less than 30%; BMC50 estimate for DNA strand breakage, rank among the eight nitrosamines [5]: highest; Cytotoxicity (ATP assay) [15]: less than 30%; Carcinogenicity in Sprague–Dawley rats (in words) [16]: weak carcinogen; BMC50 value for γH2A.X responses, rank among the eight nitrosamines [13]: highest
O=NN1CCN(C2CCCC2)CC1 [CPNP, N-cyclopentyl-4-nitrosopiperazine]	–	–	–	− (The ratio ≤ 1.5-fold (p ≥ 0.05 vs. vehicle control, green color))	1.4 fold	+ + (2 ≤ ratio < 5)	2.3 fold	–	− (The ratio ≤ 1.5-fold (p ≥ 0.05 vs. vehicle control, green color))	0.9 fold	Carc.1B	–	− (The ratio ≤ 1.5-fold (p ≥ 0.05 vs. vehicle control, green color))	1.4 fold	negative	negative	–
CN(C)N=O [NDMA, N-nitrosodimethylamine]	2A	–	–	+ + (2 ≤ ratio < 5)	–	+ + + (ratio ≥ 5 (p < 0.05, red color))	–	–	+ + (2 ≤ ratio < 5)	–	Carc.1B	40 mg/kg	+ + (2 ≤ ratio < 5)	–	–	–	Number of different animal species in which tumors were induced [3]: 16; BMC50 estimate for %MN, rank among the five positive responses ([4]; PROAST exponential model): lowest; BMC50 estimate for DNA strand breakage, rank among the eight nitrosamines [5]: lowest
CN(CCCC(=O)O)N=O [NMBA, N-nitroso-N-methyl-4-aminobutyric acid]	–	induced	increased	+ (1.5 ≤ ratio < 2)	1.8 fold	+ + (2 ≤ ratio < 5)	2.3 fold	0.982 mg/kg/day	− (The ratio ≤ 1.5-fold (p ≥ 0.05 vs. vehicle control, green color))	1.0 fold	Carc.2	–	− (The ratio ≤ 1.5-fold (p ≥ 0.05 vs. vehicle control, green color))	1.4 fold	–	–	–
CCN(N=O)C(C)C [NEIPA, N-nitrosoethylisopropylamine]	–	induced	increased	− (The ratio ≤ 1.5-fold (p ≥ 0.05 vs. vehicle control, green color))	1.3 fold	+ + (2 ≤ ratio < 5)	2.4 fold	–	− (The ratio ≤ 1.5-fold (p ≥ 0.05 vs. vehicle control, green color))	1.5 fold	Carc.1B	1100 mg/kg	− (The ratio ≤ 1.5-fold (p ≥ 0.05 vs. vehicle control, green color))	1.1 fold	negative	negative	Cytotoxicity (ATP assay) [14]: less than 30%; Cytotoxicity (ATP assay) [15]: less than 30%
